# Test results as given in ChEMBL document CHEMBL3351317 (J Med Chem, 2014).
# Columns and labels:
# [1] = Distribution coefficient, log D between 1-octonol and aqueous phosphate buffer at pH 7.4; type: physicochemical; conditions: 1-octanol/aqueous phosphate buffer
# Summary of the method: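 logD measured as distribution between 1-octanol and aqueous phosphate buffer, pH 7.4.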
# [2] = Intrinsic clearance in rat hepatocytes assessed per million cells; type: ADME, cell-based, Hepatocyte; conditions: read-out: CLH
# [3] = AUC (0 to 24 hrs) in Han Wistar rat at 100 mg/kg, po; type: ADME, organism-based; parameters: time < 24 hr, dose 100 mg/kg, route oral; conditions: plasma
# Summary of the method: (§1)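 Male Han Wistar rats, fed, single oral dose of suspension in 0.1% Pluronic F127; plasma AUC0-24hr in μM.h; mean of two animals.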
# [4] = Half life in C57BL6 mouse at 3 mg/kg, iv; type: ADME, organism-based; parameters: dose 3 mg/kg, route intravenous; conditions: in vivo
# Summary of the method: (§2)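 Male C57BL6 mice given 3 mg/kg, male Han Wistar rats 2 mg/kg, beagle dogs (male and female) 2 mg/kg, IV as solution in 5% DMSO:95% hydroxypropyl β-cyclodextrin; plasma PK parameters determined.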
# [5] = Cmax in Han Wistar rat at 12 mg/kg, po; type: ADME, organism-based; parameters: dose 12 mg/kg, route oral; conditions: in vivo
# [6] = AUC (0 to 24 hrs) in C57BL6 mouse at […], po; type: ADME, organism-based; parameters: time < 24 hr, dose 5.7 mg/kg, route oral; conditions: plasma
# [7] = Cmax in Han Wistar rat at 19 mg/kg, po; type: ADME, organism-based; parameters: dose 19 mg/kg, route oral; conditions: in vivo
# [8] = Cmax in Han Wistar rat at 4.5 mg/kg, po; type: ADME, organism-based; parameters: dose 4.5 mg/kg, route oral; conditions: in vivo
# Mus musculus = species: Mus musculus; assay: fCmax in mouse during 12 days study; type: ADME, organism-based; conditions: in vivo, 288 h
# [9] = Volume of distribution at steady state in C57BL6 mouse at 3 mg/kg, iv or 5 mg/kg, po; type: ADME, organism-based; conditions: in vivo, read-out: Vdss
# Summary of the method: (§3)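 Male C57BL6 mice. IV dose 3 mg/kg as a solution in 5% DMSO:95% hydroxypropyl β-cyclodextrin. Oral dose 5 mg/kg as a 0.1% HMPC/tween suspension. Plasma sampled for pharmacokinetic parameters.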
# [10] = Cmax in beagle dog at 98 mg/kg, po; type: ADME, organism-based, Canis lupus familiaris; parameters: dose 98 mg/kg, route oral; conditions: in vivo
# [11] = Half life in Han Wistar rat at 5 mg/kg, po; type: ADME, organism-based; parameters: dose 5 mg/kg, route oral; conditions: in vivo
# [12] = AUC (0 to 24 hrs) in Han Wistar rat at 4.5 mg/kg, po; type: ADME, organism-based; parameters: time < 24 hr, dose 4.5 mg/kg, route oral; conditions: plasma; summary of the method: as §1
# [13] = Cmax in beagle dog at 50 mg/kg, po; type: ADME, organism-based, Canis lupus familiaris; parameters: dose 50 mg/kg, route oral; conditions: in vivo
# [14] = Half life in beagle dog at 2 mg/kg, iv; type: ADME, organism-based, Canis lupus familiaris; parameters: dose 2 mg/kg, route intravenous; conditions: in vivo; summary of the method: as §2
# [15] = Cmax in Han Wistar rat at […], po; type: ADME, organism-based; parameters: dose 7.1 mg/kg, route oral; conditions: in vivo
# [16] = Cmax in C57BL6 mouse at 57 mg/kg, po; type: ADME, organism-based; parameters: dose 57 mg/kg, route oral; conditions: in vivo
# [17] = Cmax in Han Wistar rat at 100 mg/kg, po; type: ADME, organism-based; parameters: dose 100 mg/kg, route oral; conditions: in vivo
# [18] = AUC (0 to 24 hrs) in Han Wistar rat at 154 mg/kg, po; type: ADME, organism-based; parameters: time < 24 hr, dose 154 mg/kg, route oral; conditions: plasma; summary of the method: as §1
# [19] = Cmax in C57BL6 mouse at […], po; type: ADME, organism-based; parameters: dose 5.7 mg/kg, route oral; conditions: in vivo
# [20] = Plasma clearance in C57BL6 mouse at 3 mg/kg, iv or 5 mg/kg, po; type: ADME, organism-based; summary of the method: as §3
# [21] = AUC (0 to 24 hrs) in Han Wistar rat at […], po; type: ADME, organism-based; parameters: time < 24 hr, dose 7.1 mg/kg, route oral; conditions: plasma
# [22] = AUC (0 to 24 hrs) in C57BL6 mouse at 11 mg/kg, po; type: ADME, organism-based; parameters: time < 24 hr, dose 11 mg/kg, route oral; conditions: plasma
# Summary of the method: (§4)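 Male C57BL6 mice, fed, single oral dose of suspension in 0.1% Pluronic F127; plasma sampled, AUC0-24hr in μM.h; mean of two animals.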
# [23] = Plasma clearance in beagle dog at 2 mg/kg, iv or 3.4 mg/kg, po; type: ADME, organism-based, Canis lupus familiaris
# Summary of the method: (§5)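 Beagle dogs, male and female. IV dose 2 mg/kg in 5% DMSO:95% hydroxypropyl β-cyclodextrin. Oral dose 3.4 mg/kg as a 0.1% Pluronic F127 suspension. Plasma pharmacokinetic parameters derived.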
# [24] = Cmax in C57BL6 mouse at 11 mg/kg, po; type: ADME, organism-based; parameters: dose 11 mg/kg, route oral; conditions: in vivo
# [25] = Intrinsic clearance in mouse hepatocytes assessed per million cells; type: ADME, cell-based, Hepatocyte; conditions: read-out: CLH
# [26] = Cmax in Han Wistar rat at 154 mg/kg, po; type: ADME, organism-based; parameters: dose 154 mg/kg, route oral; conditions: in vivo
# [27] = Oral bioavailability in Han Wistar rat at 5 mg/kg; type: ADME, organism-based; conditions: in vivo
# Summary of the method: (§6)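 Male Han Wistar rats. IV dose 2 mg/kg in 5% DMSO:95% hydroxypropyl β-cyclodextrin. Oral dose 5 mg/kg as a 0.1% HMPC/tween suspension. Plasma pharmacokinetic parameters derived.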
# [28] = Intrinsic clearance in human hepatocytes assessed per million cells; type: ADME, cell-based, Hepatocyte; conditions: read-out: CLH
# [29] = AUC (0 to 24 hrs) in beagle dog at 98 mg/kg, po; type: ADME, organism-based, Canis lupus familiaris; parameters: time < 24 hr, dose 98 mg/kg, route oral; conditions: plasma
# Summary of the method: (§7)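 Beagle dogs (one male, one female), fed, single oral dose of suspension in 0.1% Pluronic F127; plasma AUC0-24hr in μM.h; mean of the two animals.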
# [30] = AUC (0 to 24 hrs) in Han Wistar rat at 12 mg/kg, po; type: ADME, organism-based; parameters: time < 24 hr, dose 12 mg/kg, route oral; conditions: plasma; summary of the method: as §1
# [31] = AUC (0 to 24 hrs) in C57BL6 mouse at 31 mg/kg, po; type: ADME, organism-based; parameters: time < 24 hr, dose 31 mg/kg, route oral; conditions: plasma; summary of the method: as §4
# [32] = Volume of distribution at steady state in beagle dog at 2 mg/kg, iv or 3.4 mg/kg, po; type: ADME, organism-based, Canis lupus familiaris; conditions: in vivo, read-out: Vdss; summary of the method: as §5
# [33] = Plasma clearance in Han Wistar rat at 2 mg/kg, iv or 5 mg/kg, po; type: ADME, organism-based; summary of the method: as §6
# [34] = AUC (0 to 24 hrs) in beagle dog at 5 mg/kg, po; type: ADME, organism-based, Canis lupus familiaris; parameters: time < 24 hr, dose 5 mg/kg, route oral; conditions: plasma; summary of the method: as §7
# [35] = Oral bioavailability in C57BL6 mouse at 5 mg/kg; type: ADME, organism-based; conditions: in vivo; summary of the method: as §3
# [36] = Degradation half life in pH 10 buffer assessed as loss of trifluoro-oxadiazole group by measuring piperazine level at 25 degC; type: physicochemical
# [37] = Volume of distribution at steady state in Han Wistar rat at 2 mg/kg, iv or 5 mg/kg, po; type: ADME, organism-based; conditions: in vivo, read-out: Vdss; summary of the method: as §6
# [38] = Cmax in beagle dog at 5 mg/kg, po; type: ADME, organism-based, Canis lupus familiaris; parameters: dose 5 mg/kg, route oral; conditions: in vivo
# [39] = Cmax in C57BL6 mouse at 31 mg/kg, po; type: ADME, organism-based; parameters: dose 31 mg/kg, route oral; conditions: in vivo
# [40] = Stability in pH 10 buffer assessed as loss of trifluoro-oxadiazole group; type: physicochemical
# [41] = AUC (0 to 24 hrs) in C57BL6 mouse at 57 mg/kg, po; type: ADME, organism-based; parameters: time < 24 hr, dose 57 mg/kg, route oral; conditions: plasma; summary of the method: as §4
# [42] = Intrinsic clearance in dog hepatocytes assessed per million cells; type: ADME, cell-based, Canis lupus familiaris, Hepatocyte; conditions: read-out: CLH
# [43] = AUC (0 to 24 hrs) in beagle dog at 50 mg/kg, po; type: ADME, organism-based, Canis lupus familiaris; parameters: time < 24 hr, dose 50 mg/kg, route oral; conditions: plasma; summary of the method: as §7
# [44] = AUC (0 to 24 hrs) in Han Wistar rat at 19 mg/kg, po; type: ADME, organism-based; parameters: time < 24 hr, dose 19 mg/kg, route oral; conditions: plasma; summary of the method: as §1
# [45] = Half life in C57BL6 mouse at 5 mg/kg, po; type: ADME, organism-based; parameters: dose 5 mg/kg, route oral; conditions: in vivo
# [46] = Half life in beagle dog at 3.4 mg/kg, po; type: ADME, organism-based, Canis lupus familiaris; parameters: dose 3.4 mg/kg, route oral; conditions: in vivo
# [47] = Permeability from apical to basolateral side in human Caco2 cells at 10 uM; type: ADME, cell-based; conditions: Caco-2
# Summary of the method: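 In vitro Caco-2 monolayer, compound at 10 µM. Apparent permeability (Papp) measured apical to basolateral; efflux ratio also determined.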
# [48] = Half life in Han Wistar rat at 2 mg/kg, iv; type: ADME, organism-based; parameters: dose 2 mg/kg, route intravenous; conditions: in vivo; summary of the method: as §2
# [49] = Oral bioavailability in beagle dog at 3.4 mg/kg; type: ADME, organism-based, Canis lupus familiaris; conditions: in vivo; summary of the method: as §5
# [50] = Stability in pH 1 to 8 buffer; type: physicochemical
smiles,measurement,setting,value
C[C@@H]1CN(c2nnc(C(F)(F)F)o2)CCN1c1ncc(OCc2ccc(C[S+](C)[O-])cc2F)cn1 (stereo not given in full),logD,[1],2.6
same,hepatocyte CLint,[2],53 µL/min/1e6 cells
C[C@@H]1CN(c2nnc(C(F)(F)F)o2)CCN1c1ncc(OCc2ccc(C#N)cc2F)cn1,logD,[1],3.8
C[C@@H]1CN(c2nnc(C(F)(F)F)o2)CCN1c1ncc(OCc2ccc(S(C)(=O)=O)cc2)cn1,logD,[1],2.8
C[C@@H]1CN(c2nc(C(F)(F)F)no2)CCN1c1ncc(OCc2ccc(CS(C)(=O)=O)cc2F)cn1,AUC(0-t) at 24 h,[3],123 µM·h
same,half-life,[4],6.3 h
same,Cmax,[5],3.4 µM
same,AUC(0-t) at 24 h,[6],26 µM·h
same,Cmax,[7],7.5 µM
same,Cmax,[8],0.8 µM
same,fCmax,Mus musculus,0.7 µM
same,Vd,[9],5.1 L/kg
same,Cmax,[10],5.3 µM
same,half-life,[11],6.7 h
same,AUC(0-t) at 24 h,[12],10 µM·h
same,Cmax,[13],3.2 µM
same,half-life,[14],26 h
same,Cmax,[15],1.1 µM
same,Cmax,[16],29 µM
same,Cmax,[17],8 µM
same,AUC(0-t) at 24 h,[18],247 µM·h
same,Cmax,[19],2.5 µM
same,clearance,[20],0.588 L/h/kg
same,AUC(0-t) at 24 h,[21],11 µM·h
same,AUC(0-t) at 24 h,[22],35 µM·h
same,clearance,[23],0.096 L/h/kg
same,Cmax,[24],3.3 µM
same,hepatocyte CLint,[25],7 µL/min/1e6 cells
same,Cmax,[26],13.7 µM
same,bioavailability,[27],85%
same,logD,[1],3.6
same,hepatocyte CLint,[28],< 2 µL/min/1e6 cells
same,AUC(0-t) at 24 h,[29],78 µM·h
same,AUC(0-t) at 24 h,[30],33 µM·h
same,AUC(0-t) at 24 h,[31],151 µM·h
same,Vd,[32],3.3 L/kg
same,clearance,[33],0.66 L/h/kg
same,AUC(0-t) at 24 h,[34],20 µM·h
same,bioavailability,[35],76%
same,t1/2,[36],60 h
same,Vd,[37],5.2 L/kg
same,Cmax,[38],1.5 µM
same,Cmax,[39],11.8 µM
same,Stability,[40],Unstable
same,AUC(0-t) at 24 h,[41],456 µM·h
same,hepatocyte CLint,[42],< 2 µL/min/1e6 cells
same,AUC(0-t) at 24 h,[43],42 µM·h
same,AUC(0-t) at 24 h,[44],106 µM·h
same,half-life,[45],6.9 h
same,half-life,[46],30 h
same,Papp A→B at 10 µM,[47],100 nm/s
same,half-life,[48],6.1 h
same,bioavailability,[49],98%
same,Stability,[50],Stable
C[C@@H]1CN(C(=O)OC2(C(F)(F)F)COC2)CCN1c1ncc(OCc2ccc(CS(C)(=O)=O)cc2F)cn1,logD,[1],2.9
C[C@@H]1CN(c2nnc(C(F)(F)F)o2)CCN1c1ncc(OCc2ccc(S(C)(=O)=O)cc2F)cn1,logD,[1],3
C[C@@H]1CN(c2nnc(C(F)(F)F)o2)CCN1c1ncc(OCc2ccc(OS(C)(=O)=O)cc2F)cn1,logD,[1],3.7
C[C@@H]1CN(c2nc(C(F)(F)F)no2)CCN1c1ncc(OCc2ccc(N=S(C)(C)=O)cc2F)cn1,logD,[1],3.4
C[C@@H]1CN(c2nnc(C(F)(F)F)o2)CCN1c1ncc(OCc2ccc(-n3cnnn3)cc2F)cn1,logD,[1],3.6
C[C@@H]1CN(c2nc(C(F)(F)F)no2)CCN1c1ncc(OCc2ccc(S(C)(=O)=O)cc2F)cn1,logD,[1],3.7
